Experimental data: ChEMBL document CHEMBL1687903, “Claurailas A-D, cytotoxic carbazole alkaloids from the roots of Clausena harmandiana” (J Nat Prod, 2011)

What was measured:
KB = assay: Cytotoxicity against human KB cells by resazurin microplate assay; assay type: functional, cell-based
Summary of the method: (§1)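 Resazurin microplate assay (REMA) on human epidermoid carcinoma KB and human small cell lung cancer NCI-H187 lines, with ellipticine as reference substance. Activity reported as IC50 in μM.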

NCI-H187 = assay: Cytotoxicity against human NCI-H187 by resazurin microplate assay; assay type: functional, cell-based; summary of the method: as §1
Vero = assay: Cytotoxicity against african green monkey Vero cells by green fluorescent protein microplate assay; assay type: cell-based; conditions: Chlorocebus sabaeus
Summary of the method: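 Green fluorescent protein-based assay on Vero cells (African green monkey kidney), used as the normal-cell counterscreen, with ellipticine as reference substance. Activity reported as IC50 in μM.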

Row | SMILES | IC50 (KB) [µM] | IC50 (NCI-H187) [µM] | IC50 (Vero) [µM]
1 | COc1ccc2c(c1)[nH]c1cc(OC)c(C=O)cc12 [LANSINE] | > 200 | 102 | > 200
2 | COC(=O)c1ccc2[nH]c3ccc4c(c3c2c1)C=CC(C)(C)O4 [CLAURAILAS C] | > 200 | > 200 | > 200
3 | CC1(C)C=Cc2c(ccc3[nH]c4cc(O)c(C=O)cc4c23)O1 [CLAURAILAS D] | 30.6 | 7.54 | 29.4
4 | COc1ccc2c(c1)[nH]c1c(OC)cc(C=O)cc12 [CLAURAILAS A] | > 200 | 13.5 | > 200
5 | C=CC(C)(C)c1c2c(c(OC)c3ccc(=O)oc13)C=CC(C)(C)O2 [DENTATIN] | 114 | 45.4 | > 200
6 | COC(=O)c1cc(O)c2[nH]c3ccccc3c2c1 [CLAUSINE E] | 108 | 94.6 | 152
7 | C=CC(C)(C)c1c2c(c(O)c3ccc(=O)oc13)C=CC(C)(C)O2 [NORDENTATIN] | 20.6 | 11.8 | 56.4
8 | COc1ccc2c(c1)[nH]c1c(O)cc(C=O)cc12 | 10.7 | 10.4 | 180
9 | O=Cc1cc2c(cc1O)[nH]c1cc(O)ccc12 [CLAUSINE O] | 59.6 | 74.7 | 64.6
10 | O=Cc1cc(O)c2[nH]c3ccccc3c2c1 [O-DEMETHYLMURRAYANINE] | 5.49 | 19.2 | 104
11 | Cc1cc2c([nH]c3ccccc32)c2c1OC(C)(C)C=C2 [GRINIMIBINE] | 7.02 | 22.4 | > 200
12 | CC(C)=CCc1c(O)c(C=O)cc2c1[nH]c1ccccc12 [HEPTAPHYLLINE] | 1.61 | 1.32 | 92.5
13 | COc1ccc2c(c1)[nH]c1c(CC=C(C)C)c(O)c(C=O)cc12 | 2.75 | 1.68 | > 200
14 | Cc1cc2c([nH]c3c(O)cccc32)c2c1OC(C)(C)C=C2 [CLAURAILAS B] | > 200 | > 200 | > 200
15 | COc1c2c(cc3oc(=O)ccc13)OC(C)(C)C=C2 [XANTHOXYLETIN] | 133 | > 200 | > 200
16 | COc1cc(C=O)cc2c1[nH]c1ccccc12 [MURRAYANINE] | 72.2 | 11.5 | > 200
17 | CC(C)=CCc1c(O)c(C=O)cc2c1[nH]c1cc(O)ccc12 [7-HYDROXYHEPTAPHYLLINE] | 27.9 | 14.6 | 41.2
18 | COc1ccc2c(c1)[nH]c1cc(OC)c(C(=O)O)cc12 [CLAUSINE K] | > 200 | 139 | 178
19 | Cc1c2ccncc2c(C)c2c1[nH]c1ccccc12 [ELLIPTECINE] | – | 2.76 | 3.82
